Consider 18 compounds from ChEMBL document CHEMBL1137991, “Novel secoergoline derivatives inhibit both GABA and glutamate uptake in rat brain homogenates: synthesis, in vitro pharmacology, and modeling” (J Med Chem, 2004).

Assay [1] is described as follows: In vitro inhibition of [3H]DASP transport through rat cerebrocortical membranes. The class given is functional, cell membranes, Membrane. An outline of the steps: (§1)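 Rat cerebrocortical native plasma membrane vesicle fraction, final pellet in buffer A (145 mM NaCl, 5 mM KCl, 1 mM CaCl2, 1 mM MgCl2, 10 mM glucose, 0.1 mM aminooxyacetate, 2 mM NaHCO3, 20 mM HEPES, pH 7.5). Specific [3H]D-aspartate (24 Ci/mmol) transport measured at 30 °C. Duplicates in 2–6 experiments. IC50 given as mean ± SD.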

Assay [2] deals with T1, GABA transporter (Rattus norvegicus, UniProt P31647+P23978+P31646+P48056). Briefly: In vitro inhibitory activity against [3H]GABA transport in rat cerebrocortical membranes. The class given is cell membranes. The essentials: (§2)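 Specific [3H]GABA (61 Ci/mmol) transport was measured at 30 °C in a native plasma membrane vesicle fraction from rat cerebral cortex. Vesicles were suspended in buffer A (Na+/K+/Ca2+/Mg2+ saline, 10 mM glucose, 0.1 mM aminooxyacetate, 20 mM HEPES, pH 7.5). Duplicates in 2–6 experiments. IC50 given as mean ± SD.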

A short description of assay [3]: In vitro inhibition of [3H]DASP transport through rat cerebrocortical membranes with 100 uM TBOA; Phase 1. The assay is classed as functional, cell membranes, Membrane. The essentials:
(§3)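 [3H]D-aspartate (24 Ci/mmol) transport into rat cerebrocortical plasma membrane vesicles in HEPES-buffered saline A, pH 7.5, at 30 °C, with 100 µM DL-TBOA present. An IC50 was taken for each phase of the dose–response curve. Duplicates in 2–6 experiments, mean ± SD.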

The nature of assay [4]: In vitro inhibition of [3H]DASP transport through rat cerebrocortical membranes without TBOA; Control. The assay is classed as functional, cell membranes, Membrane. The essentials: as §1
The nature of assay [5]: In vitro inhibition of [3H]DASP transport through rat cerebrocortical membranes with 100 uM TBOA; Phase 2. The assay is classed as functional, cell membranes, Membrane. The essentials: as §3
The target of assay [6] is T1, GABA transporter. Briefly: In vitro inhibitory activity against [3H]-GABA transport in rat cerebrocortical membranes in the presence of NNC-711 (100 uM); Phase 1. The assay is classed as cell membranes. The essentials: (§4)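 [3H]GABA (61 Ci/mmol) uptake by rat cerebrocortical membrane vesicles in buffer A, pH 7.5, at 30 °C, with 100 µM NNC-711 present. An IC50 was derived for each phase of the dose–response curve. Duplicates in 2–6 experiments, mean ± SD.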

Assay [7] has as its target T1, GABA transporter. Briefly: In vitro inhibitory activity against [3H]GABA transport in rat cerebrocortical membranes in the absence of NNC-711; Control. The assay is classed as cell membranes. The essentials: as §2
Assay [8] deals with T1, GABA transporter. Put plainly: In vitro inhibitory activity against [3H]GABA transport in rat cerebrocortical membranes in the presence of NNC-711 (100 uM); Phase 2. The class given is cell membranes. An outline of the steps:
as §4

SMILES strings stand for the structures. A value given as a limit tells only on which side of the number the result lay.

One may read the IC50 as the midpoint of a concentration-inhibition curve. Regarding `CCOC(=O)C1C(=O)C=C(c2ccccc2)C(C)N1C` (configuration not stated), the results for the IC50 (in assay [1]; against GABA transporter [2]) were 660 µM and 680 µM, respectively.

Regarding `COC(=O)/C=C(/c1ccccc1)C(C)N(C)CC(=O)OC` (configuration not stated), the IC50 (in assay [1]; against GABA transporter [2]) was 1100 µM each time.

As to `CCOC(=O)C1C(=O)C=C(c2ccccc2)C(C)N1C.N[C@H](C(=O)O)[C@H](OCc1ccccc1)C(=O)O` (configuration not stated), the IC50 in assay [3] amounted to 0.009 µM; in assay [4], 660 µM; in assay [5], 591 µM.

Turning to `CCOC(=O)/C=C(/c1ccccc1)C(C)N(C)CC(=O)OCC.N[C@H](C(=O)O)[C@H](OCc1ccccc1)C(=O)O` (configuration not stated), the figures for the IC50 in assay [3], in assay [4] and in assay [5] were 0.034 µM, 420 µM and 386 µM, respectively.

For the compound `COC(=O)/C=C(\c1ccccc1)C(C)N(C)CC(=O)OC` (configuration not stated), the IC50 is > 1000 µM in assay [1] and >> 1000 uM against GABA transporter [2].

On to `CCOC(=O)[C@@H]1CN(C)C(C)[C@](O)(c2ccccc2)[C@H]1C(=O)OCC` (some centres not stated), for which the values for the IC50 (in assay [1]; at GABA transporter [2]) were > 1000 µM and >> 1000 uM, respectively.

Take `CCOC(=O)C1=C(c2ccccc2)C(C)N(C)CC1C(=O)OCC` (configuration not stated): the values for the IC50 (in assay [1]; against GABA transporter [2]) were > 1000 µM and >> 1000 uM, respectively.

Take `CCOC(=O)[C@H]1[C@H](C(=O)O)CN(C)C(C)[C@]1(O)c1ccccc1` (some centres not stated): the IC50 in assay [1] was > 1000 µM; against GABA transporter [2] it was >> 1000 uM.

`CC1N(C)C[C@@H](C(=O)O)[C@H](C(=O)O)[C@@]1(O)c1ccccc1` (some centres not stated): the results for the IC50 (in assay [1]; on GABA transporter [2]) were > 1000 µM and >> 1000 uM, respectively.

Turning to `CCOC(=O)/C=C(\c1ccccc1)C(C)N(C)CC(=O)OCC` (configuration not stated), the IC50 in assay [1] is > 1000 µM; against GABA transporter [2] it was >> 1000 uM.

Turning to `COC(=O)/C=C(/c1ccccc1)C(C)N(C)CC(=O)OC.N[C@H](C(=O)O)[C@H](OCc1ccccc1)C(=O)O` (configuration not stated), the IC50 in assay [3] was 0.011 µM; in assay [4], 1100 µM; in assay [5] it was 1020 µM.

Turning to `CCOC(=O)/C=C(/c1ccccc1)C(C)N(C)CC(=O)OCC` (configuration not stated), the IC50 in assay [1] was determined as 420 µM; against GABA transporter [2], 270 µM.

With `CCOC(=O)CNC(C)C(=O)c1ccccc1.Cl` (configuration not stated), the IC50 in assay [1] is > 1000 µM; against GABA transporter [2] it was >> 1000 uM.

`CCOC(=O)C1C(=O)C=C(c2ccccc2)C(C)N1C.Cl.O=C(O)C1=CCCN(CCON=C(c2ccccc2)c2ccccc2)C1`: the 50% inhibitory concentration (IC50) was 0.0037 µM at GABA transporter [6], 680 µM at GABA transporter [7] and 360 µM at GABA transporter [8].

Turning to `CCOC(=O)CN(C)C(C)C(=O)c1ccccc1.Cl` (configuration not stated), the IC50 in assay [1] is > 1000 µM; on GABA transporter [2], >> 1000 uM.

As for `COC(=O)CN(C)C(C)C(=O)c1ccccc1.Cl` (configuration not stated), the values for the IC50 (in assay [1]; on GABA transporter [2]) were > 1000 µM and >> 1000 uM, respectively.

Regarding `COC(=O)/C=C(/c1ccccc1)C(C)N(C)CC(=O)OC.Cl.O=C(O)C1=CCCN(CCON=C(c2ccccc2)c2ccccc2)C1`, the figures for the IC50 at GABA transporter [6], on GABA transporter [7] and on GABA transporter [8] were 0.044 µM, 1100 µM and 491 µM, respectively.

With `CCOC(=O)/C=C(/c1ccccc1)C(C)N(C)CC(=O)OCC.Cl.O=C(O)C1=CCCN(CCON=C(c2ccccc2)c2ccccc2)C1`, the results for the IC50 at GABA transporter [6], at GABA transporter [7] and on GABA transporter [8] were 0.18 µM, 270 µM and 380 µM, respectively.
